What was measured:
[1] = Selectivity index, ratio of IC50 for human LO2 cells to IC50 for human Bel7402 cells; type: toxicity; conditions: LO2 cells versus Bel7402 cells, read-out: Ratio IC50
Outline: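 SI was calculated as IC50 in L-02 normal liver cells divided by IC50 in Bel-7402 cells, both from the 72 h MTT assay.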

PC-3 = assay: Antiproliferative activity against human PC3 cells after 72 hrs by MTT assay; type: functional, cell-based; conditions: PC-3, 72 h
Outline: (§1)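 MTT assay with 72 h exposure to graded concentrations in triplicate. MTT solution then DMSO were added, followed by 10 min at room temperature, with absorbance read at 490 nm. IC50 is reported as the mean of three independent experiments. 5-FU served as positive control.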

HL-60 = assay: Antiproliferative activity against human HL60 cells after 72 hrs by MTT assay; type: functional, cell-based; conditions: HL-60, 72 h; outline: as §1
L02 = assay: Antiproliferative activity against human LO2 cells after 72 hrs by MTT assay; type: cell-based; conditions: L02, 72 h; outline: as §1
Bel7402/5-FU = assay: Antiproliferative activity against human Bel7402/5-FU cells after 72 hrs by MTT assay; type: functional, cell-based; outline: as §1
Bel-7402 = assay: Antiproliferative activity against human Bel7402 cells after 72 hrs by MTT assay; type: functional, cell-based; conditions: Bel-7402, 72 h; outline: as §1

C=C1C(=O)[C@@]23C(=O)O[C@H]4CCC(C)(C)[C@H]5C(=O)OC[C@@]45[C@@H]2CC[C@@H]1[C@H]3O
selectivity ratio [1]: 1.6 | IC50 (PC-3): 22.6 µM | IC50 (HL-60): 20.6 µM | IC50 (L02): 25.5 µM | IC50 (Bel7402/5-FU): 19.6 µM

COC(=O)[C@H](Cc1ccc(N(CCCl)CCCl)cc1)NC(=O)CCC(=O)O
selectivity ratio [1]: 1.5 | IC50 (Bel-7402): 46.5 µM | IC50 (PC-3): 57.3 µM | IC50 (HL-60): 12.4 µM | IC50 (L02): 68.6 µM | IC50 (Bel7402/5-FU): > 100 µM

C=C1C(=O)[C@]23[C@H](O)[C@H]1CC[C@H]2[C@@]12CO[C@]3(O)[C@@H](O)[C@@H]1C(C)(C)CC[C@@H]2O [ORIDONIN]
selectivity ratio [1]: 2.6 | IC50 (Bel-7402): 7.36 µM | IC50 (PC-3): 11 µM | IC50 (HL-60): 14.3 µM | IC50 (L02): 18.9 µM | IC50 (Bel7402/5-FU): 10.5 µM

O=c1[nH]cc(F)c(=O)[nH]1 [FLUOROURACIL]
IC50 (Bel7402/5-FU): > 80 µM

C=C1C(=O)[C@@]23C(=O)O[C@H]4CCC(C)(C)[C@H]5C(=O)OC[C@@]45[C@@H]2CC[C@@H]1[C@H]3OC(=O)CCC(=O)N[C@@H](Cc1ccc(N(CCCl)CCCl)cc1)C(=O)OC
IC50 (Bel-7402): 6.5 µM | IC50 (PC-3): > 100 µM | IC50 (HL-60): 18.5 µM | IC50 (L02): > 100 µM | IC50 (Bel7402/5-FU): 12.8 µM

C=C1C(=O)[C@@]23C(=O)O[C@H]4CCC(C)(C)[C@H]5C(=O)OC[C@@]45[C@@H]2CC[C@@H]1[C@H]3OC(=O)CCCc1ccc(N(CCCl)CCCl)cc1
selectivity ratio [1]: 16.3 | IC50 (Bel-7402): 3.06 µM | IC50 (PC-3): 5.5 µM | IC50 (HL-60): 9.94 µM | IC50 (L02): 49.8 µM | IC50 (Bel7402/5-FU): 15.6 µM
